Columns and labels:
Format in all cases: functional
[1] = test system: Staphylococcus aureus; assay: Antibacterial activity against methicillin-resistant Staphylococcus aureus 33827 infected in in vitro pharmacokinetic model assessed as time required to 99.9% killing at 3 mg/ml using 10^6 CFU/ml inoculum
[2] = test system: Staphylococcus aureus; assay: Antibacterial activity against methicillin-resistant Staphylococcus aureus 33815 infected in in vitro pharmacokinetic model assessed as time required to 99.9% killing at 3 mg/ml using 10^6 CFU/ml inoculum
Procedure, shortened: (§1)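 Single-compartment model in 10% MHB at 37°C with 10^6 CFU/ml inoculum. Log change in count from time 0 and times to 99%/99.9% kill from serial spiral-plate counts; at least triplicate.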

[3] = test system: Staphylococcus aureus; assay: Antibacterial activity against methicillin-resistant Staphylococcus aureus 33827 infected in in vitro pharmacokinetic model assessed as time required to 99% killing at 3 mg/ml using 10^6 CFU/ml inoculum
[4] = test system: Staphylococcus aureus; assay: Antibacterial activity against methicillin-resistant Staphylococcus aureus 33922 infected in in vitro pharmacokinetic model assessed as time required to 99% killing at 3 mg/ml using 10^6 CFU/ml inoculum
[5] = test system: Staphylococcus aureus; assay: Antibacterial activity against methicillin-resistant Staphylococcus aureus 33922 infected in in vitro pharmacokinetic model assessed as time required to 99.9% killing at 3 mg/ml using 10^6 CFU/ml inoculum
[6] = test system: Staphylococcus aureus; assay: AUBKC (0 to 24 hrs) in methicillin-resistant Staphylococcus aureus 33922 infected in in vitro pharmacokinetic model at 3 mg/ml using 10^6 CFU/ml inoculum
Procedure, shortened: (§2)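 Run in a single-compartment in vitro PK model at 37°C in 10% MHB, flow 47.9 ml/h, 10^6 CFU/ml inoculum. Viable counts over 48 h. AUBKC 0-24 and 0-48 h by log-linear trapezoidal rule, at least triplicate.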

[7] = test system: Staphylococcus aureus; assay: Antibacterial activity against methicillin-resistant Staphylococcus aureus 33922 infected in in vitro pharmacokinetic model assessed as reduction in viable count at 3 mg/ml after 12 hrs using 10^6 CFU/ml inoculum
[8] = test system: Staphylococcus aureus; assay: Antibacterial activity against methicillin-resistant Staphylococcus aureus 33827 infected in in vitro pharmacokinetic model assessed as reduction in viable count at 3 mg/ml after 48 hrs using 10^6 CFU/ml inoculum
[9] = test system: Staphylococcus aureus; assay: Antibacterial activity against methicillin-resistant Staphylococcus aureus 33922 infected in in vitro pharmacokinetic model assessed as reduction in viable count at 3 mg/ml after 36 hrs using 10^6 CFU/ml inoculum
[10] = test system: Staphylococcus aureus; assay: Antibacterial activity against methicillin-resistant Staphylococcus aureus 33815 infected in in vitro pharmacokinetic model assessed as reduction in viable count at 3 mg/ml after 24 hrs using 10^6 CFU/ml inoculum; procedure, shortened: as §1
[11] = test system: Staphylococcus aureus; assay: AUBKC (0 to 48 hrs) in methicillin-resistant Staphylococcus aureus 33815 infected in in vitro pharmacokinetic model at 3 mg/ml using 10^6 CFU/ml inoculum; procedure, shortened: as §2
[12] = test system: Staphylococcus aureus; assay: Antibacterial activity against methicillin-resistant Staphylococcus aureus 33815 infected in in vitro pharmacokinetic model assessed as reduction in viable count at 3 mg/ml after 12 hrs using 10^6 CFU/ml inoculum; procedure, shortened: as §1
[13] = test system: Staphylococcus aureus; assay: Antibacterial activity against methicillin-resistant Staphylococcus aureus 33827 infected in in vitro pharmacokinetic model assessed as reduction in viable count at 3 mg/ml after 36 hrs using 10^6 CFU/ml inoculum
[14] = test system: Staphylococcus aureus; assay: Antibacterial activity against methicillin-resistant Staphylococcus aureus 33815 infected in in vitro pharmacokinetic model assessed as reduction in viable count at 3 mg/ml after 36 hrs using 10^6 CFU/ml inoculum; procedure, shortened: as §1
[15] = test system: Staphylococcus aureus; assay: Antibacterial activity against methicillin-resistant Staphylococcus aureus 33827 infected in in vitro pharmacokinetic model assessed as reduction in viable count at 3 mg/ml after 12 hrs using 10^6 CFU/ml inoculum
[16] = test system: Staphylococcus aureus; assay: AUBKC (0 to 48 hrs) in methicillin-resistant Staphylococcus aureus 33922 infected in in vitro pharmacokinetic model at 3 mg/ml using 10^6 CFU/ml inoculum; procedure, shortened: as §2
[17] = test system: Staphylococcus aureus; assay: Antibacterial activity against methicillin-resistant Staphylococcus aureus 33827 infected in in vitro pharmacokinetic model assessed as reduction in viable count at 3 mg/ml after 24 hrs using 10^6 CFU/ml inoculum
[18] = test system: Staphylococcus aureus; assay: Antibacterial activity against methicillin-resistant Staphylococcus aureus 33815 infected in in vitro pharmacokinetic model assessed as reduction in viable count at 3 mg/ml after 48 hrs using 10^6 CFU/ml inoculum; procedure, shortened: as §1
[19] = test system: Staphylococcus aureus; assay: AUBKC (0 to 48 hrs) in methicillin-resistant Staphylococcus aureus 33827 infected in in vitro pharmacokinetic model at 3 mg/ml using 10^6 CFU/ml inoculum; procedure, shortened: as §2
[20] = test system: Staphylococcus aureus; assay: Antibacterial activity against methicillin-resistant Staphylococcus aureus 33815 infected in in vitro pharmacokinetic model assessed as time required to 99% killing at 3 mg/ml using 10^6 CFU/ml inoculum; procedure, shortened: as §1
[21] = test system: Staphylococcus aureus; assay: Antibacterial activity against methicillin-resistant Staphylococcus aureus 33922 infected in in vitro pharmacokinetic model assessed as reduction in viable count at 3 mg/ml after 48 hrs using 10^6 CFU/ml inoculum
[22] = test system: Staphylococcus aureus; assay: AUBKC (0 to 24 hrs) in methicillin-resistant Staphylococcus aureus 33827 infected in in vitro pharmacokinetic model at 3 mg/ml using 10^6 CFU/ml inoculum; procedure, shortened: as §2
[23] = test system: Staphylococcus aureus; assay: Antibacterial activity against methicillin-resistant Staphylococcus aureus 33922 infected in in vitro pharmacokinetic model assessed as reduction in viable count at 3 mg/ml after 24 hrs using 10^6 CFU/ml inoculum
[24] = test system: Staphylococcus aureus; assay: AUBKC (0 to 24 hrs) in methicillin-resistant Staphylococcus aureus 33815 infected in in vitro pharmacokinetic model at 3 mg/ml using 10^6 CFU/ml inoculum; procedure, shortened: as §2

Structure (SMILES): CN[C@H](CC(C)C)C(=O)N[C@H]1C(=O)N[C@@H](CC(N)=O)C(=O)N[C@H]2C(=O)N[C@H]3C(=O)N[C@H](C(=O)N[C@H](C(=O)O)c4cc(O)cc(O)c4-c4cc3ccc4O)[C@H](O)c3ccc(c(Cl)c3)Oc3cc2cc(c3O[C@@H]2O[C@H](CO)[C@@H](O)[C@H](O)[C@H]2O[C@H]2C[C@](C)(N)[C@H](O)[C@H](C)O2)Oc2ccc(cc2Cl)[C@H]1O [VANCOMYCIN]
- Time [1]: 24 h
- Time [2]: 12 h
- Time [3]: 24 h
- Time [4]: 12 h
- Time [5]: >48 h
- AUBC [6]: 54.8 log10CFU/ml.hr
- log10CFU/ml [7]: 2.2
- log10CFU/ml [8]: 4.2
- log10CFU/ml [9]: 3
- log10CFU/ml [10]: 2
- AUBC [11]: 97.4 log10CFU/ml.hr
- log10CFU/ml [12]: 3.3
- log10CFU/ml [13]: 4
- log10CFU/ml [14]: 1.7
- log10CFU/ml [15]: 1.8
- AUBC [16]: 80.1 log10CFU/ml.hr
- log10CFU/ml [17]: 3.2
- log10CFU/ml [18]: 1.6
- AUBC [19]: 61.9 log10CFU/ml.hr
- Time [20]: 12 h
- log10CFU/ml [21]: 2.9
- AUBC [22]: 56.7 log10CFU/ml.hr
- log10CFU/ml [23]: 2.6
- AUBC [24]: 46.2 log10CFU/ml.hr

Reference: ChEMBL document CHEMBL1255300, “Pharmacodynamics of the antibacterial effect and emergence of resistance to tomopenem, formerly RO4908463/CS-023, in an in vitro pharmacokinetic model of Staphylococcus aureus infection” (Antimicrob Agents Chemother, 2008)
